Assay results taken from ChEMBL document CHEMBL1123641, “Antiulcer agents. 2. Gastric antisecretory, cytoprotective, and metabolic properties of substituted imidazo[1,2-a]pyridines and analogues” (J Med Chem, 1987).
Active and inactive are the calls of the source. The calls are words filed in the database; no cut-off is given here.

How the values were obtained:
[1] = tested on: Canis familiaris; assay: Antisecretory activity in histamine stimulated dogs at 5 mg/kg dose administered intravenously; format: functional; settings: Canis lupus familiaris; route intravenous
Summary of the method: (§1)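 Adult mongrel dogs with surgically prepared Heidenhain pouches, acid secretion stimulated with histamine. Compound given intravenously (0.1-5 mg/kg range). Acid output reduction is expressed relative to the nondrug-treated control value in the same animal, each dog serving as its own control. Unless noted otherwise, one dog per compound. ED50 is the iv dose reducing acid output to 50% of control.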

[2] = tested on: Canis familiaris; assay: Antisecretory activity in histamine stimulated dogs at 5 mg/kg dose administered orally; format: functional; settings: Canis lupus familiaris; route oral
Summary of the method: (§2)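 Heidenhain pouch mongrel dogs, histamine-stimulated acid secretion. Compound given orally at 2–8 mg/kg. Reduction in acid output is relative to the same animal's own nondrug control, since histamine response depends on pouch size. Usually a single dog per compound. Oral ED50 is the dose reducing acid output to 50% of control.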

[3] = tested on: Canis familiaris; assay: percentage inhibition of acid secretion in histamine stimulated dogs at a dose of 0.2 mg/kg; format: functional; settings: Canis lupus familiaris
[4] = tested on: Canis familiaris; assay: percentage inhibition of acid secretion in histamine stimulated dogs at a dose of 0.4 mg/kg; format: functional; settings: Canis lupus familiaris
[5] = tested on: Canis familiaris; assay: Antisecretory activity in histamine stimulated dogs at 1 mg/kg dose administered intravenously; format: functional; settings: Canis lupus familiaris, route intravenous; summary of the method: as §1
[6] = tested on: Canis familiaris; assay: Antisecretory activity in histamine stimulated dogs at 2 mg/kg dose administered intravenously; format: functional; settings: Canis lupus familiaris, route intravenous; summary of the method: as §1
[7] = tested on: Canis familiaris; assay: Antisecretory activity in histamine stimulated dogs at 2 mg/kg dose administered orally; format: functional; settings: Canis lupus familiaris, route oral; summary of the method: as §2
[8] = tested on: Canis familiaris; assay: Antisecretory activity in histamine stimulated dogs at 4 mg/kg dose administered orally; format: functional; settings: Canis lupus familiaris, route oral; summary of the method: as §2
[9] = tested on: Canis familiaris; assay: Antisecretory activity in histamine stimulated dogs at 8 mg/kg dose administered orally; format: functional; settings: Canis lupus familiaris, route oral; summary of the method: as §2
[10] = species: Rattus norvegicus; assay: Cytoprotective activity in rats against the ethyl alcohol stimulated ulcers measured as effective dose; format: functional
Summary of the method: (§3)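 Rats were dosed orally at 1–30 mg/kg, 30 min before an oral challenge of absolute ethanol. Ethanol-induced gastric lesions were scored 1 h later, and an effective dose was estimated.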

[11] = tested on: Rattus norvegicus; assay: Antisecretory activity in pylorus ligated rats at a 40 mg/kg dose administered intraperitoneally; format: functional; settings: ip, route intraperitoneal
Summary of the method: (§4)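 Pylorus-ligated rats, six per compound and eight controls. Compound given intraperitoneally at 40 mg/kg at the time of ligation. Reduction in acid output measured over 4 h.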

[12] = tested on: Canis familiaris; assay: Antisecretory activity in histamine stimulated dogs following 5 mg/kg i.v. administration.; format: functional; settings: Canis lupus familiaris, route intravenous; summary of the method: as §1
[13] = tested on: Canis familiaris; assay: Antisecretory activity in histamine stimulated dogs at 0.1 mg/kg dose administered intravenously; format: functional; settings: Canis lupus familiaris, route intravenous; summary of the method: as §1
[14] = tested on: Rattus norvegicus; assay: Antisecretory activity in pylorus ligated rats at 40 mg/kg dose administered intraperitoneal; format: functional; settings: ip; summary of the method: as §4
[15] = tested on: Canis familiaris; assay: percentage inhibition of acid secretion in histamine stimulated dogs at a dose of 0.05 mg/kg; format: functional; settings: Canis lupus familiaris
[16] = tested on: Canis familiaris; assay: Antisecretory activity in histamine stimulated dogs at 5 mg/kg dose administered orally measured as 50% effective concentration; format: functional; settings: Canis lupus familiaris; route oral; summary of the method: as §2
[17] = species: Rattus norvegicus; assay: Cytoprotective activity in rats against the ethyl alcohol stimulated ulcers measured as effective dose; In active; format: functional, organism-based; summary of the method: as §3
[18] = tested on: Canis familiaris; assay: The intravenous dose of cimetidine required to reduce acid output to 50% of control value in histamine stimulated dogs; settings: Canis lupus familiaris
[19] = tested on: Canis familiaris; assay: The oral dose of cimetidine required to reduce acid output to 50% of control value in histamine stimulated dogs; settings: Canis lupus familiaris
[20] = species: Canis familiaris; settings: Canis lupus familiaris
[21] = species: Rattus norvegicus; assay: animal or person; settings: Canis lupus familiaris, in Rattus norvegicus, ip, 4 h

| Compound | inhibition in vivo at 2 mg/kg [6] | inhibition in vivo at 2 mg/kg [7] | inhibition in vivo at 4 mg/kg [8] | inhibition in vivo at 8 mg/kg [9] | ED50 [10] | inhibition in vivo at 40 mg/kg [11] | other results |
| --- | --- | --- | --- | --- | --- | --- | --- |
| Cc1nc2c(OCc3ccccc3)nccn2c1N | 65% | 63% | 69% | 70% | 5 mg/kg | 79% | ED50 [1]: 0.8 mg/kg; ED50 [2]: 1.4 mg/kg; inhibition in vivo at 0.2 mg/kg [3]: 15%; inhibition in vivo at 0.4 mg/kg [4]: 41%; inhibition in vivo at 1 mg/kg [5]: 56% |
| Cc1nc2c(OCc3ccc(Cl)cc3)cccn2c1N | – | 32% | 81% | 92% | 2.2 mg/kg | 66% | inhibition in vivo at 1 mg/kg [5]: 74% |
| Cc1nc2c(OCc3ccccc3)cccn2c1NC(C)C | – | – | – | – | 16 mg/kg | 18% | inhibition in vivo at 5 mg/kg [12]: 0% |
| Cc1nc2c(OCc3cccs3)cccn2c1N | 77% | 30% | 80% | 86% | 5 mg/kg | 70% | inhibition in vivo at 0.1 mg/kg [13]: 12% |
| Cc1nc2c(OCc3ccsc3)cccn2c1N | 82% | 29% | 86% | 88% | 8.4 mg/kg | 52% | – |
| Cc1nc2c(OCc3ccccc3)cccn2c1NC(=O)OCc1ccccc1 | 82% | – | 17% | – | – | 8% | – |
| Cc1nc2cccc(CCc3ccccc3)n2c1N | – | – | – | – | 14 mg/kg | – | inhibition in vivo at 40 mg/kg [14]: 40% |
| Cc1nc2c(OCc3ccccc3)cccn2c1N | 97% | 50% | 74% | 96% | 6 mg/kg | 99% | ED50 [1]: 0.1 mg/kg; ED50 [2]: 2 mg/kg; inhibition in vivo at 0.05 mg/kg [15]: 15%; inhibition in vivo at 0.2 mg/kg [3]: 41%; inhibition in vivo at 0.1 mg/kg [13]: 55% |
| CCc1nc2c(OCc3ccccc3)cccn2c1N | – | – | – | 59% | 5.2 mg/kg | 83% | inhibition in vivo at 1 mg/kg [5]: 72% |
| Cc1ccn2c(CC#N)c(C)nc2c1OCc1ccccc1 | 90% | 8% | 20% | 59% | 13 mg/kg | 99% | ED50 [1]: 0.53 mg/kg; ED50 [16]: 7.8 mg/kg; inhibition in vivo at 0.2 mg/kg [3]: 1%; inhibition in vivo at 0.4 mg/kg [4]: 39%; inhibition in vivo at 1 mg/kg [5]: 74% |
| CC(=O)Oc1c(C)nc2c(CCc3ccccc3)cccn12 | 6% | – | – | – | – | 64% | ED50 [17]: inactive |
| CCCN(CCC)c1c(C)nc2c(OCc3ccccc3)cccn12 | – | – | – | – | 8.4 mg/kg | 60% | inhibition in vivo at 5 mg/kg [12]: 0% |
| Cc1nc2c(OCc3ccc(F)cc3)cccn2c1N | 95% | 55% | 60% | 93% | 4.8 mg/kg | 95% | – |
| CCNc1c(C)nc2c(CCc3ccccc3)cccn12 | – | – | – | 65% | 5.2 mg/kg | 78% | inhibition in vivo at 5 mg/kg [12]: 11% |
| CN/C(=N\CCSCc1nc[nH]c1C)NC#N [CIMETIDINE] | – | – | – | – | – | – | ED50 [18]: 0.66 mg/kg; ED50 [19]: 1.25 mg/kg; ED50 [20]: inactive; ED50 [21]: 26.1 mg/kg |
| CC(C)(C)c1nc2c(OCc3ccccc3)cccn2c1N | – | – | – | 0% | 15 mg/kg | 0% | inhibition in vivo at 5 mg/kg [12]: 2% |
